According to ChEMBL document CHEMBL5113423, “Discovery and preclinical profile of sudapyridine (WX-081), a novel anti-tuberculosis agent” (Bioorg Med Chem Lett, 2022):
≈ marks a conversion by molar mass, not a printed value.

Experiments:
[1] = tested on: Mycobacterium tuberculosis; assay: Antimycobacterial activity against Mycobacterium tuberculosis H37Rv assessed as mycobacterial growth inhibition by microplate alamar blue assay; type: functional
Summary of the method: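 M. tuberculosis H37Rv under normoxic conditions, microplate alamar blue assay (MABA) following Cho et al. Read-out is MIC.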

[2] = Cytotoxicity against African green monkey Vero cells; type: toxicity, cell-based; settings: chlorocebus sabaeus
[3] = Cytotoxicity against human HeLa cells; type: toxicity, cell-based
[4] = tested on: Mycobacterium tuberculosis; assay: Antimycobacterial activity against Mycobacterium tuberculosis H37Rv assessed as mycobacterial growth inhibition by low oxygen recovery assay; type: functional
Summary of the method: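 M. tuberculosis H37Rv under hypoxic conditions, low-oxygen recovery assay (LORA) following Cho et al. Read-out is MIC.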

[5] = target: Voltage-gated inwardly rectifying potassium channel KCNH2 (Homo sapiens, UniProt Q12809); assay: Inhibition of human ERG; type: toxicity
Cardiac Purkinje fiber = assay: Effect on rabbit Purkinje fiber assessed as change in concentration of maximum upstroke velocity; type: functional, Oryctolagus cuniculus
[6] = target: Sodium channel protein type 5 subunit alpha (Homo sapiens, UniProt Q14524); assay: Inhibition of Nav1.5 (unknown origin)
Chain of Sodium channel protein type 5 subunit alpha (Q14524 whole entry): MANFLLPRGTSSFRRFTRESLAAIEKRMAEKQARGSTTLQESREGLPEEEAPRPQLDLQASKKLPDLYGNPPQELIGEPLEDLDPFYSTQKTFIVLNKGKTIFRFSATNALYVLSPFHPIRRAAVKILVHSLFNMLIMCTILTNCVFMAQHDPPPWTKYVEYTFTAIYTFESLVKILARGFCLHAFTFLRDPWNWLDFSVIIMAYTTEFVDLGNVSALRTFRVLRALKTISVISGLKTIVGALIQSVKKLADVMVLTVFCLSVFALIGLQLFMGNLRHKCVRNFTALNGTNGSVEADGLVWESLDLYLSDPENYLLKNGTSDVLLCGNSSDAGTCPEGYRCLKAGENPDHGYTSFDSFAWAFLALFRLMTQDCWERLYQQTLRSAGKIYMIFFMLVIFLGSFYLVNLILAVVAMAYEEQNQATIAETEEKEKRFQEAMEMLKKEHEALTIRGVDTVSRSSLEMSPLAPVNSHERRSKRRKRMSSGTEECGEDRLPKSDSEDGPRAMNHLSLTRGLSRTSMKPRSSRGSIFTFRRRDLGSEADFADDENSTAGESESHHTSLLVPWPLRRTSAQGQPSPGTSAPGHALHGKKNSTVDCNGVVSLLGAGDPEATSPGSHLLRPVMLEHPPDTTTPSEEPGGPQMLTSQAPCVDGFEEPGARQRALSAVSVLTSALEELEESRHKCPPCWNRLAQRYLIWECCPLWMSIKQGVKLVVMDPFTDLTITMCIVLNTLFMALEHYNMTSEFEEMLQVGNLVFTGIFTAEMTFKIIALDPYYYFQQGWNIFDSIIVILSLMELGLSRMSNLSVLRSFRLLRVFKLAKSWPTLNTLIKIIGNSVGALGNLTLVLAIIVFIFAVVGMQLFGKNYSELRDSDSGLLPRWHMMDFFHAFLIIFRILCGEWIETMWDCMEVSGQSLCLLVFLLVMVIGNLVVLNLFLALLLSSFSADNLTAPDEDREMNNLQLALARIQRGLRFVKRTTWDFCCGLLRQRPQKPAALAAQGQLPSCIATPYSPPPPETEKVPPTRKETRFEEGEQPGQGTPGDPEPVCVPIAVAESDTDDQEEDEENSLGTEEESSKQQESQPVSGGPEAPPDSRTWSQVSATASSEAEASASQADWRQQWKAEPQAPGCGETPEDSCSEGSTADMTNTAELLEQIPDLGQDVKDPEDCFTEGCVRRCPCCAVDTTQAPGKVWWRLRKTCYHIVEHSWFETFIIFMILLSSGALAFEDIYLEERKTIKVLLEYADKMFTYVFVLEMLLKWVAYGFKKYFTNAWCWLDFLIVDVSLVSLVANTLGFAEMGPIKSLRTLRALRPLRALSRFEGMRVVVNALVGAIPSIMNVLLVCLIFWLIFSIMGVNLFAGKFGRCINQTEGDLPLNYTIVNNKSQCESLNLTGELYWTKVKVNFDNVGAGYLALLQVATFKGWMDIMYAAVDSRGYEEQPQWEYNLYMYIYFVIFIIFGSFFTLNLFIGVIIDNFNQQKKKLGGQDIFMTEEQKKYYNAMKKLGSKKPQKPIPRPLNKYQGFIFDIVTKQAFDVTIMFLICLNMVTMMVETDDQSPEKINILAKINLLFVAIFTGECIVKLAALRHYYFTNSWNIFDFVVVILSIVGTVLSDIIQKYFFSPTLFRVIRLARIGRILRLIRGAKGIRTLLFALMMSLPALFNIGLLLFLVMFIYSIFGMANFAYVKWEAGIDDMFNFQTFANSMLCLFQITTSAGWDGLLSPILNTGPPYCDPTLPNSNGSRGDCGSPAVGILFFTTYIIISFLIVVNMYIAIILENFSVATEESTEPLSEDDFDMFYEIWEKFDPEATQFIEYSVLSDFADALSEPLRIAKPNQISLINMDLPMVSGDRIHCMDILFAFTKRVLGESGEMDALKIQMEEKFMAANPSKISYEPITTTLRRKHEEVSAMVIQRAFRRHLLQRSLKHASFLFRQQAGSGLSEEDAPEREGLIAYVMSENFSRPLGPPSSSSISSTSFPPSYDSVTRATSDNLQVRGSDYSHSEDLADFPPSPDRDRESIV

[7] = target: Voltage-dependent L-type calcium channel subunit alpha-1C (Homo sapiens, UniProt Q13936); assay: Inhibition of human Cav1.2
Chain of Voltage-dependent L-type calcium channel subunit alpha-1C (Q13936 whole entry): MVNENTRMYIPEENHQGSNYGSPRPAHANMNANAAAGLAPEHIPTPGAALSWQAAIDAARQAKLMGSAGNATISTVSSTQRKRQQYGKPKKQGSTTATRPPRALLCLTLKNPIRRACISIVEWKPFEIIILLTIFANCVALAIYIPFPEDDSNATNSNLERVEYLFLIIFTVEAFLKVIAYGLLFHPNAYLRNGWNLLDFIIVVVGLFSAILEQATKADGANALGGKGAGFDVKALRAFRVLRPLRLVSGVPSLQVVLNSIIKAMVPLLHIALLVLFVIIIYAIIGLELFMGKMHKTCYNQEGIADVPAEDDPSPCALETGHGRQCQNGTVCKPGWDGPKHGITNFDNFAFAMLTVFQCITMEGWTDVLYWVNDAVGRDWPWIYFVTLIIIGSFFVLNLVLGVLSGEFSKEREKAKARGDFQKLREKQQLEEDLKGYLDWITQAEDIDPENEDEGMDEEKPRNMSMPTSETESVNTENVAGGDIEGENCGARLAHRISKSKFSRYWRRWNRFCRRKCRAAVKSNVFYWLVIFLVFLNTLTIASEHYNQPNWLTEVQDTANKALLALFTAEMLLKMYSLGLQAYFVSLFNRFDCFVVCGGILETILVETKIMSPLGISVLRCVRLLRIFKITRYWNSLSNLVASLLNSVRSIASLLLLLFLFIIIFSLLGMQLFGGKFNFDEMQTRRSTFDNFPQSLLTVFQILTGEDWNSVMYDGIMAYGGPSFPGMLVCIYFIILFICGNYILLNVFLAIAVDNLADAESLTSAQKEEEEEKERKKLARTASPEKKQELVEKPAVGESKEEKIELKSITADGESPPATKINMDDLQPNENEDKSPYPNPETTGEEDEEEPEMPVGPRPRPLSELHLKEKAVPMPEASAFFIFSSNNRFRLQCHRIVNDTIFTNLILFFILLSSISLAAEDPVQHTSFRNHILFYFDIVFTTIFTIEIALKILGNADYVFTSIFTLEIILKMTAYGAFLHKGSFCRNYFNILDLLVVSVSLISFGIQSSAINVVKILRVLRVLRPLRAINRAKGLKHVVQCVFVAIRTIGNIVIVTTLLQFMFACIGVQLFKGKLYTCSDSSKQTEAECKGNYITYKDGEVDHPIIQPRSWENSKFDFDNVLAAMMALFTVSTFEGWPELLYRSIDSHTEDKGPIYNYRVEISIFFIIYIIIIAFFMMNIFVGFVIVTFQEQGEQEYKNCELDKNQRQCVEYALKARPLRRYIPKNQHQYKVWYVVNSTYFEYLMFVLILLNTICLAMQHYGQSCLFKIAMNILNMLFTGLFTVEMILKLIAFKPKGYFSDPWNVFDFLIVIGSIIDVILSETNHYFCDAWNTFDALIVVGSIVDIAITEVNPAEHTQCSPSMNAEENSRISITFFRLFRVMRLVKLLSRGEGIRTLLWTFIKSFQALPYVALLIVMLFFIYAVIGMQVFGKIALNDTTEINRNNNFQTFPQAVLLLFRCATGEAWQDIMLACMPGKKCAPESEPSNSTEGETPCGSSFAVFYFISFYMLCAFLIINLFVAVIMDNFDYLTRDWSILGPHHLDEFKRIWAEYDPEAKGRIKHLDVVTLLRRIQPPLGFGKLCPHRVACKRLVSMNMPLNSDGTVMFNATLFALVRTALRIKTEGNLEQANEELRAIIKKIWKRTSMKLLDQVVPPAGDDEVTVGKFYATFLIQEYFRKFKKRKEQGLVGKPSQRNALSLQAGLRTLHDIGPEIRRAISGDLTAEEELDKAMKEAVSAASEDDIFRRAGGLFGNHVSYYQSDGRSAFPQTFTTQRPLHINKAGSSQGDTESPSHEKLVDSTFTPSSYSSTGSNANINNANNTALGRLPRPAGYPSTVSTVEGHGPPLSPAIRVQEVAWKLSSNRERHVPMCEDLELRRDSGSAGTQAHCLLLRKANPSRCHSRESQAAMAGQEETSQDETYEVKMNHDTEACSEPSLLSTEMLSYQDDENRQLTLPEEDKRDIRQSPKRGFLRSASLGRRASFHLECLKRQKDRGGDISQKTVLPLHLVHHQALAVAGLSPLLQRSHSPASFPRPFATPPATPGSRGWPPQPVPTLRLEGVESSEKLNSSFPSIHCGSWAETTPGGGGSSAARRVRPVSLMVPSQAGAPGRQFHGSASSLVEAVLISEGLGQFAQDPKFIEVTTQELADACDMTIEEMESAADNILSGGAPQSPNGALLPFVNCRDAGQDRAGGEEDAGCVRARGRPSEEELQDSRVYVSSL

[8] = tested on: Mycolicibacterium peregrinum; assay: Antimycobacterial activity against Mycobacterium peregrinum ATCC700686 assessed as mycobacterial growth inhibition; type: functional
[9] = tested on: Mycolicibacterium smegmatis; assay: Antimycobacterial activity against Mycobacterium smegmatis ATCC19420 assessed as mycobacterial growth inhibition; type: functional
[10] = tested on: Mycolicibacterium smegmatis; assay: Antimycobacterial activity against Mycobacterium smegmatis ATCC700084 assessed as mycobacterial growth inhibition; type: functional
[11] = tested on: Mycobacterium tuberculosis; assay: Antimycobacterial activity against drug-sensitive Mycobacterium tuberculosis assessed as mycobacterial growth inhibition; type: functional

Row | SMILES | MIC [1] | CC50 [2] | CC50 [3] | MIC [4] | also measured
1 | COc1nc(-c2ccncc2)ccc1[C@@H](c1ccccc1)[C@@](O)(CCN(C)C)c1cccc2ccccc12 | 0.7 µg/mL (≈ 1.39 µM) | > 50 µg/mL | 9.6 µg/mL (≈ 19.1 µM) |  | 
2 | COc1nc(-c2ccc(Cl)c(F)c2)ccc1[C@@H](c1ccccc1)[C@@](O)(CCN(C)C)c1cccc2ccccc12 | 0.19 µg/mL (≈ 0.342 µM) | > 50 µg/mL | > 64 µg/mL | 0.52 µg/mL (≈ 0.937 µM) | 
3 | COc1ccc(-c2ccc([C@@H](c3ccccc3)[C@@](O)(CCN(C)C)c3cccc4ccccc34)c(OC)n2)cc1 | 0.33 µg/mL (≈ 0.62 µM) | > 50 µg/mL | > 64 µg/mL | 0.19 µg/mL (≈ 0.357 µM) | 
4 | COc1nc(-c2cnsc2)ccc1[C@@H](c1ccccc1)[C@@](O)(CCN(C)C)c1cccc2ccccc12 | 1.9 µg/mL (≈ 3.73 µM) | 26.3 µg/mL (≈ 51.6 µM) | 28.8 µg/mL (≈ 56.5 µM) | 3.9 µg/mL (≈ 7.65 µM) | 
5 | COc1nc(-c2cccc(F)c2)ccc1[C@@H](c1ccccc1)[C@@](O)(CCN(C)C)c1cccc2ccccc12 | 0.48 µg/mL (≈ 0.922 µM) | > 50 µg/mL | 62.8 µg/mL (≈ 121 µM) | 1.18 µg/mL (≈ 2.27 µM) | 
6 | COc1nc(-c2ccc(Br)cc2)ccc1[C@@H](c1ccccc1)[C@@](O)(CCN(C)C)c1cccc2ccccc12 | 0.22 µg/mL (≈ 0.378 µM) | > 50 µg/mL | > 64 µg/mL | 0.22 µg/mL (≈ 0.378 µM) | 
7 | CNCC[C@@](O)(c1cccc2ccccc12)[C@H](c1ccccc1)c1cc2cc(Br)ccc2nc1OC |  |  |  |  | IC50 [5]: 1730 nM; Activity (Cardiac Purkinje fiber): 0.3 µM; IC50 [6]: > 10000 nM; IC50 [7]: 750 nM
8 | COc1ncc(-c2ccccc2)cc1[C@@H](c1ccccc1)[C@@](O)(CCN(C)C)c1cccc2ccccc12 | 1.1 µg/mL (≈ 2.19 µM) | > 50 µg/mL | 30.4 µg/mL (≈ 60.5 µM) | 0.7 µg/mL (≈ 1.39 µM) | MIC [8]: 0.0625 µg/mL (≈ 0.124 µM); MIC [9]: 0.0312 µg/mL (≈ 0.0622 µM); MIC [10]: 0.0625 µg/mL (≈ 0.124 µM)
9 | NC[C@H]1O[C@H](O[C@H]2[C@H](O)[C@@H](O[C@H]3O[C@H](CO)[C@@H](O)[C@H](N)[C@H]3O)[C@H](N)C[C@@H]2N)[C@H](O)[C@@H](O)[C@@H]1O [KANAMYCIN] |  |  |  |  | MIC50 [11]: 1.22 µg/mL (≈ 2.52 µM); MIC90 [11]: 1.91 µg/mL (≈ 3.94 µM)
10 | COc1ncc(-c2ccccc2)cc1[C@@H](c1ccccc1)[C@@](O)(CCN(C)C)c1cccc(F)c1F | 0.6 µg/mL (≈ 1.23 µM) | > 50 µg/mL | 28.1 µg/mL (≈ 57.5 µM) | 0.5 µg/mL (≈ 1.02 µM) | 
11 | CNCC[C@@](O)(c1cccc2ccccc12)[C@H](c1ccccc1)c1ccc(-c2ccc(Cl)cc2)nc1OC |  |  |  |  | IC50 [5]: 1890 nM; Activity (Cardiac Purkinje fiber): >3 µM; IC50 [6]: > 10000 nM; IC50 [7]: > 3000 nM
12 | COc1nc(-c2ccccc2F)ccc1[C@@H](c1ccccc1)[C@@](O)(CCN(C)C)c1cccc2ccccc12 | 1.41 µg/mL (≈ 2.71 µM) | > 50 µg/mL |  | 0.57 µg/mL (≈ 1.09 µM) | 
13 | COc1nc(-c2ccc(C(F)(F)F)cc2)ccc1[C@@H](c1ccccc1)[C@@](O)(CCN(C)C)c1cccc2ccccc12 | 0.96 µg/mL (≈ 1.68 µM) | > 50 µg/mL | > 64 µg/mL | 0.63 µg/mL (≈ 1.1 µM) | 
14 | CO[C@H]1/C=C/O[C@@]2(C)Oc3c(C)c(O)c4c(O)c(c(/C=N/N5CCN(C)CC5)c(O)c4c3C2=O)NC(=O)/C(C)=C\C=C\[C@H](C)[C@H](O)[C@@H](C)[C@@H](O)[C@@H](C)[C@H](OC(C)=O)[C@@H]1C [RIFAMPIN] |  |  |  |  | MIC50 [11]: 0.035 µg/mL (≈ 0.0425 µM); MIC90 [11]: 0.057 µg/mL (≈ 0.0693 µM)
15 | COc1nc(-c2ccsc2)ccc1[C@@H](c1ccccc1)[C@@](O)(CCN(C)C)c1cccc2ccccc12 |  | 24.4 µg/mL (≈ 48 µM) | > 64 µg/mL |  | 
16 | COc1nc(C(C)(C)C)ccc1[C@@H](c1ccccc1)[C@@](O)(CCN(C)C)c1cccc2ccccc12 | 1.3 µg/mL (≈ 2.69 µM) | 27.6 µg/mL (≈ 57.2 µM) | > 64 µg/mL | 2.7 µg/mL (≈ 5.59 µM) | 
17 | COc1ncc(-c2ccccc2)cc1[C@@H](c1ccccc1)[C@@](O)(CCN(C)C)c1cc(F)cc(F)c1 | 0.7 µg/mL (≈ 1.43 µM) | > 50 µg/mL | 28.8 µg/mL (≈ 58.9 µM) | 0.4 µg/mL (≈ 0.819 µM) | 
18 | COc1nc(-c2ccc(C#N)cc2)ccc1[C@@H](c1ccccc1)[C@@](O)(CCN(C)C)c1cccc2ccccc12 | 0.44 µg/mL (≈ 0.834 µM) | > 50 µg/mL | > 64 µg/mL | 0.77 µg/mL (≈ 1.46 µM) | 
19 | COc1nc(-c2ccccc2Cl)ccc1[C@@H](c1ccccc1)[C@@](O)(CCN(C)C)c1cccc2ccccc12 | 1.17 µg/mL (≈ 2.18 µM) | > 50 µg/mL | > 64 µg/mL | 3.03 µg/mL (≈ 5.64 µM) | 
20 | COc1nc(-c2cccc(Cl)c2)ccc1[C@@H](c1ccccc1)[C@@](O)(CCN(C)C)c1cccc2ccccc12 | 2.73 µg/mL (≈ 5.08 µM) | > 50 µg/mL |  | 1.36 µg/mL (≈ 2.53 µM) | 
21 | COc1nc(-c2ccccc2)ccc1[C@@H](c1ccccc1)[C@@](O)(CCN(C)C)c1cccc2ccccc12 |  |  |  |  | MIC [8]: 0.5 µg/mL (≈ 0.995 µM); MIC [9]: 1 µg/mL (≈ 1.99 µM); MIC [10]: 1 µg/mL (≈ 1.99 µM)
22 | COc1nc(C2CCOCC2)ccc1[C@@H](c1ccccc1)[C@@](O)(CCN(C)C)c1cccc2ccccc12 | 1.3 µg/mL (≈ 2.55 µM) | > 50 µg/mL | 22.5 µg/mL (≈ 44.1 µM) | 2.7 µg/mL (≈ 5.29 µM) | 
23 | COc1ncc(-c2ccccc2)cc1[C@@H](c1ccccc1)[C@@](O)(CCN(C)C)c1ccccc1 | 1.5 µg/mL (≈ 3.31 µM) | > 50 µg/mL | 11.9 µg/mL (≈ 26.3 µM) | 1.2 µg/mL (≈ 2.65 µM) | 
24 | COc1nc(C2CCCCC2)ccc1[C@@H](c1ccccc1)[C@@](O)(CCN(C)C)c1cccc2ccccc12 |  | 32.3 µg/mL (≈ 63.5 µM) | 57.7 µg/mL (≈ 113 µM) | 1.8 µg/mL (≈ 3.54 µM) | 
25 | COc1nc(-c2ccc(OC(F)(F)F)cc2)ccc1[C@@H](c1ccccc1)[C@@](O)(CCN(C)C)c1cccc2ccccc12 | 0.03 µg/mL (≈ 0.0511 µM) | > 50 µg/mL | > 64 µg/mL | 0.61 µg/mL (≈ 1.04 µM) | 
26 | COc1nc(-c2ccc(F)cc2)ccc1[C@@H](c1ccccc1)[C@@](O)(CCN(C)C)c1cccc2ccccc12 | 0.34 µg/mL (≈ 0.653 µM) | > 50 µg/mL | > 64 µg/mL | 0.71 µg/mL (≈ 1.36 µM) | 
27 | NNC(=O)c1ccncc1 [ISONIAZID] |  |  |  |  | MIC50 [11]: 0.024 µg/mL (≈ 0.175 µM); MIC90 [11]: 0.032 µg/mL (≈ 0.233 µM)
28 | COc1ncc(-c2ccccc2)cc1[C@@H](c1ccccc1)[C@@](O)(CCN(C)C)c1cc(F)ccc1F | 0.7 µg/mL (≈ 1.43 µM) | > 50 µg/mL |  | 0.7 µg/mL (≈ 1.43 µM) | 
